Values after ≈ are worked out from the molar mass of the structure shown.
Legend:
[1] = tested on: Staphylococcus epidermidis; assay: In vitro inhibitory activity against Staphylococcus epidermidis (EryRc 011CB2)
[2] = tested on: Staphylococcus epidermidis; assay: In vitro inhibitory activity against Staphylococcus epidermidis (EryRi 012GO11i); format: functional
Outline: (§1)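 Two-fold agar dilution on Mueller-Hinton agar (pH 7.4). Inoculum from overnight plate cultures suspended in Mueller-Hinton broth, adjusted to 10^9 CFU/mL, diluted 1:200 and spotted by multipoint inoculator at about 10^4 CFU/spot. Plates incubated 37 °C for 20 h. MIC taken as lowest concentration with no visible growth.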

Streptococcus pneumoniae [3] = assay: In vitro inhibitory activity against Streptococcus pneumoniae (EryRi 030SJ5i); format: functional
Outline: as §1

Streptococcus pneumoniae [4] = assay: In vitro inhibitory activity against Streptococcus pneumoniae (032UC1); format: functional
Outline: as §1

Staphylococcus aureus [5] = assay: In vitro inhibitory activity against Staphylococcus aureus (EryRi 011GO25i); format: functional
Outline: as §1

Haemophilus influenzae [6] = assay: In vitro inhibitory activity against Haemophilus influenzae (351HT3); format: functional
Outline: as §1

Escherichia coli = assay: In vitro inhibitory activity against Escherichia coli (250 UC5); format: functional
Outline: as §1

Streptococcus pneumoniae [7] = assay: In vitro inhibitory activity against Streptococcus pneumoniae (EryRc 030SJ1); format: functional
Outline: as §1

Staphylococcus aureus [8] = assay: In vitro inhibitory activity against Staphylococcus aureus (011UC4); format: functional
Outline: as §1

Haemophilus influenzae [9] = assay: In vitro inhibitory activity against Haemophilus influenzae (351CB12); format: functional
Outline: as §1

Streptococcus pyogenes [10] = assay: In vitro inhibitory activity against Streptococcus pyogenes (02A1UC1); format: functional
Outline: as §1

Enterococcus [11] = assay: In vitro inhibitory activity against enterococci EryRc (13); format: functional
Streptococcus pneumoniae [12] = assay: In Vivo evaluation for its effective dose against Streptococcus pneumoniae (032UC1); format: functional
Outline: (§2)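 Male Charles River CD1 mice, 20-22 g, 10 per dose group, infected intraperitoneally with 0.5 mL diluted overnight broth culture (physiological buffer or 5% hog mucine) at 10-100 times the minimal lethal dose. Compound suspended in carboxymethylcellulose, 0.5 mL given orally immediately and 4 h postinfection. Survival followed 8-10 days; ED50 (unitary dose protecting 50% from death) by Litchfield-Wilcoxon probit method.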

Haemophilus [13] = assay: In vitro inhibitory activity against Haemophilus AmpR (37); format: functional
Staphylococcus aureus [14] = assay: In Vivo evaluation for its effective dose against Staphylococcus aureus (011GO25 EryRi.; format: functional
Outline: as §2

Haemophilus influenzae [15] = assay: In Vivo evaluation for its effective dose against Haemophilus influenzae (351TO19 AmpR beta (-)); format: functional
Outline: as §2

Staphylococcus aureus [16] = assay: In vitro inhibitory activity against Staphylococcus aureus (EryRc 011CB20); format: functional
Outline: as §1

Haemophilus influenzae [17] = assay: In Vivo evaluation for its effective dose against Haemophilus influenzae (351GR1); format: functional
Outline: as §2

Haemophilus [18] = assay: In vitro inhibitory activity against Haemophilus AmpS (43); format: functional
Staphylococcus aureus [19] = assay: In Vivo evaluation for its effective dose against Staphylococcus aureus (011UC4).; format: functional
Outline: as §2

Streptococcus pneumoniae [20] = assay: In Vivo evaluation for its effective dose against Streptococcus pneumoniae (030MV2 EryRc); format: functional
Outline: as §2

Streptococcus pneumoniae [21] = assay: In Vivo evaluation for its effective dose against Streptococcus pneumoniae (030Cr29 EryRc); format: functional
Outline: as §2

Streptococcus sp. [22] = assay: In vitro inhibitory activity against Streptococci EryR (27); format: functional
[23] = In vitro inhibitory activity against Pneumococci EryRc (34); format: functional
Haemophilus influenzae [24] = assay: In Vivo evaluation for its effective dose against Haemophilus influenzae (351RD7 AmpR beta (+)); format: functional
Outline: as §2

Streptococcus sp. [25] = assay: In vitro inhibitory activity against Streptococci EryRi (98); format: functional
Streptococcus pneumoniae [26] = assay: In Vivo evaluation for its effective dose against Streptococcus pneumoniae (030SJ6 EryRc); format: functional
Outline: as §2

Enterococcus [27] = assay: In vitro inhibitory activity against enterococci EryRi (19); format: functional
Streptococcus pneumoniae [28] = assay: In Vivo evaluation for its effective dose against Streptococcus pneumoniae (030RO1 EryRi); format: functional
Outline: as §2

Streptococcus pneumoniae [29] = assay: In Vivo evaluation for its effective dose against Streptococcus pneumoniae (030SJ1 EryRc); format: functional
Outline: as §2

Staphylococcus sp. = assay: In vitro inhibitory activity against Staphylococci EryRi (65); format: functional
[30] = In vitro inhibitory activity against Pneumococci PenR (65); format: functional
Streptococcus pyogenes [31] = assay: In Vivo evaluation for its effective dose against Streptococcus pyogenes (02A1UC1); format: functional
Outline: as §2

CC[C@H]1OC(=O)[C@H](C)C(=O)[C@H](C)[C@@H](O[C@@H]2O[C@H](C)C[C@H](N(C)C)[C@H]2O)[C@](C)(OC)C[C@@H](C)C(=O)[C@H](C)[C@H]2N(CCCCc3ccnc4ccccc34)C(=O)O[C@]12C
MIC [1]: 40 µg/mL (≈ 50.3 µM)
MIC [2]: 0.15 µg/mL (≈ 0.188 µM)
MIC (Streptococcus pneumoniae [3]): 0.02 µg/mL (≈ 0.0251 µM)
MIC (Streptococcus pneumoniae [4]): 0.02 µg/mL (≈ 0.0251 µM)
MIC (Staphylococcus aureus [5]): 0.08 µg/mL (≈ 0.101 µM)
MIC (Haemophilus influenzae [6]): 1.2 µg/mL (≈ 1.51 µM)
MIC (Escherichia coli): 40 µg/mL (≈ 50.3 µM)
MIC (Streptococcus pneumoniae [7]): 1.2 µg/mL (≈ 1.51 µM)
MIC (Staphylococcus aureus [8]): 0.04 µg/mL (≈ 0.0503 µM)
MIC (Haemophilus influenzae [9]): 1.2 µg/mL (≈ 1.51 µM)
MIC (Streptococcus pyogenes [10]): 0.02 µg/mL (≈ 0.0251 µM)

CC[C@H]1OC(=O)[C@H](C)[C@@H](O[C@H]2C[C@@](C)(OC)[C@@H](O)[C@H](C)O2)[C@H](C)[C@@H](O[C@@H]2O[C@H](C)C[C@H](N(C)C)[C@H]2O)[C@](C)(O)C[C@@H](C)CN(C)[C@H](C)[C@@H](O)[C@]1(C)O [AZITHROMYCIN]
MIC50 (Enterococcus [11]): 10 µg/mL (≈ 13.4 µM)
MIC90 (Enterococcus [11]): 40 µg/mL (≈ 53.4 µM)
ED50 (Streptococcus pneumoniae [12]): > 50 mg/kg
MIC50 (Haemophilus [13]): 0.3 µg/mL (≈ 0.401 µM)
MIC90 (Haemophilus [13]): 1.2 µg/mL (≈ 1.6 µM)
MIC [2]: 40 µg/mL (≈ 53.4 µM)
ED50 (Staphylococcus aureus [14]): > 100 mg/kg
ED50 (Haemophilus influenzae [15]): 368 mg/kg
MIC (Staphylococcus aureus [16]): 40 µg/mL (≈ 53.4 µM)
ED50 (Haemophilus influenzae [17]): 109 mg/kg
MIC50 (Haemophilus [18]): 0.15 µg/mL (≈ 0.2 µM)
MIC90 (Haemophilus [18]): 1.2 µg/mL (≈ 1.6 µM)
ED50 (Staphylococcus aureus [19]): 60 mg/kg
MIC (Streptococcus pneumoniae [3]): 40 µg/mL (≈ 53.4 µM)
MIC (Streptococcus pneumoniae [4]): 0.15 µg/mL (≈ 0.2 µM)
ED50 (Streptococcus pneumoniae [20]): > 100 mg/kg
ED50 (Streptococcus pneumoniae [21]): > 100 mg/kg
MIC (Staphylococcus aureus [5]): 40 µg/mL (≈ 53.4 µM)
MIC (Haemophilus influenzae [6]): 1.2 µg/mL (≈ 1.6 µM)
MIC50 (Streptococcus sp. [22]): 10 µg/mL (≈ 13.4 µM)
MIC90 (Streptococcus sp. [22]): 40 µg/mL (≈ 53.4 µM)
MIC50 [23]: 40 µg/mL (≈ 53.4 µM)
MIC90 [23]: 40 µg/mL (≈ 53.4 µM)
MIC (Escherichia coli): 20 µg/mL (≈ 26.7 µM)
ED50 (Haemophilus influenzae [24]): 117 mg/kg
MIC (Streptococcus pneumoniae [7]): 40 µg/mL (≈ 53.4 µM)
MIC50 (Streptococcus sp. [25]): 40 µg/mL (≈ 53.4 µM)
MIC90 (Streptococcus sp. [25]): 40 µg/mL (≈ 53.4 µM)
MIC (Staphylococcus aureus [8]): 0.3 µg/mL (≈ 0.401 µM)
ED50 (Streptococcus pneumoniae [26]): > 100 mg/kg
MIC50 (Enterococcus [27]): 40 µg/mL (≈ 53.4 µM)
MIC90 (Enterococcus [27]): 40 µg/mL (≈ 53.4 µM)
ED50 (Streptococcus pneumoniae [28]): > 100 mg/kg
ED50 (Streptococcus pneumoniae [29]): > 100 mg/kg
MIC (Haemophilus influenzae [9]): 1.2 µg/mL (≈ 1.6 µM)
MIC (Streptococcus pyogenes [10]): 0.6 µg/mL (≈ 0.801 µM)
MIC50 (Staphylococcus sp.): 40 µg/mL (≈ 53.4 µM)
MIC90 (Staphylococcus sp.): 40 µg/mL (≈ 53.4 µM)
MIC50 [30]: 2.5 µg/mL (≈ 3.34 µM)
MIC90 [30]: 40 µg/mL (≈ 53.4 µM)
ED50 (Streptococcus pyogenes [31]): 16 mg/kg

Source: ChEMBL document CHEMBL1131139, “Synthesis and antibacterial activity of ketolides (6-O-methyl-3-oxoerythromycin derivatives): a new class of antibacterials highly potent against macrolide-resistant and -susceptible respiratory pathogens” (1998)
